Source: ChEMBL document CHEMBL2375256, “Functionalized indoleamines as potent, drug-like inhibitors of isoprenylcysteine carboxyl methyltransferase (Icmt)” (Eur J Med Chem, 2013)
In brackets after ≈: the same amount, converted by molar mass.

How the values were obtained:
[1] = biological target: Protein-S-isoprenylcysteine O-methyltransferase (Homo sapiens, UniProt O60725); test: Inhibition of recombinant Icmt (unknown origin) expressed in Sf9 cells assessed as transfer of methyl group from [3H]-S-adenosylmethionine to [3H]-biotin-S-farnesyl-L-cysteine after 30 mins
Protein-S-isoprenylcysteine O-methyltransferase, sequence (O60725 whole entry): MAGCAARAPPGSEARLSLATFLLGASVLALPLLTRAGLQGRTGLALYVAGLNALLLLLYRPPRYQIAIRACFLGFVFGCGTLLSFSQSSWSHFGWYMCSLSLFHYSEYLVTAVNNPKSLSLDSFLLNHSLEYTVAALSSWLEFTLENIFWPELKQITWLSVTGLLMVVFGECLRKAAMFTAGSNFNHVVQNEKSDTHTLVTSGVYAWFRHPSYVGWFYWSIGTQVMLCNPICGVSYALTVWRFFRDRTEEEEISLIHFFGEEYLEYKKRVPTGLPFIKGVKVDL
Summary of the method: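 Icmt membrane protein was diluted to 0.03 mg/mL in 70 mM HEPES, 100 mM NaCl, 5 mM MgCl2, 3 mM DTT, pH 7.5, and preincubated with inhibitor. The reaction was started with a mix of BFC, SAM and [3H]SAM and run 30 min at 37 °C. It was quenched with excess SAM, captured on streptavidin SPA beads overnight at ambient temperature, and counted. IC50 was taken from % activity versus log concentration, with two independent determinations.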

MDA-MB-231 = test: Antiproliferative activity against human MDA-MB-231 cells after 72 hrs […]; assay type: functional, cell-based; conditions: MDA-MB-231, 72 h
HepG2 = test: Antiproliferative activity against human HepG2 cells after 72 hrs […]; assay type: functional, cell-based; conditions: HepG2, 72 h
[2] = Aqueous solubility of the compound at pH 7.4 after 24 hrs agitation; assay type: physicochemical
[3] = Intrinsic clearance in rat liver microsomes at 3 uM; assay type: ADME, Microsome; conditions: read-out: CLH
Summary of the method: (§1)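 Compound at 3 µM was incubated with pooled male rat liver microsomes (0.3 mg protein/mL) in 0.1 M phosphate buffer pH 7.4 with 1 mM EDTA. The reaction was started with NADPH (1 mM final) at 37 °C and sampled at 0, 5, 15, 30 and 45 min.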

IMR-90 = test: Antiproliferative activity against human IMR90 cells after 72 hrs […]; assay type: cell-based; conditions: IMR-90, 72 h
PC-3 = test: Antiproliferative activity against human PC3 cells after 72 hrs […]; assay type: functional, cell-based; conditions: PC-3, 72 h
[4] = Half life in rat liver microsomes at 3 uM; assay type: ADME, Microsome; summary of the method: as §1
MIA PaCa-2 = test: Antiproliferative activity against human MIAPaCa2 cells after 72 hrs by MTT assay; assay type: functional, cell-based; conditions: MIA PaCa-2, 72 h

Q: Which results are given for CCCCCCCCn1cc(CN(CC)CC)c2cc(F)ccc21?
A: IC50 [1]: 4.42 µM; IC50 (MDA-MB-231): 7.36 µM

Q: For CCCCCCCCn1cc(CN(CC)CC)c2cc(-c3cccc(C)c3)ccc21, which IC50 (HepG2) is on record?
A: 4.9 µM

Q: What about the solubility at 24 h [2] of the same molecule?
A: 1.1 µM (≈ 0.445 µg/mL)

Q: What about the microsomal CLint at 3 µM [3] of the same molecule?
A: 85.8 µL/min/mg

Q: And the IC50 (MDA-MB-231)?
A: 5.14 µM

Q: What about the IC50 (IMR-90) of the same molecule?
A: 5.26 µM

Q: And the IC50 (PC-3)?
A: 6.31 µM

Q: And the half-life at 3 µM [4]?
A: 26.9 min

Q: With CCCCCCCCn1cc(CN(CC)CC)c2cc(-c3cccc(O)c3)ccc21 as the molecule, how does the IC50 (MDA-MB-231) read?
A: 18.1 µM

Q: And the IC50 (PC-3)?
A: 14.9 µM

Q: Which results are given for CCCCCCCCn1cc(CN(CC)CC)c2cc(-c3ccc(C#N)cc3)ccc21?
A: IC50 (MDA-MB-231): 10.8 µM; IC50 (PC-3): 6.11 µM

Q: With CCCCCCCCn1cc(CN(CC)CC)c2cc(-c3ccc(S(C)(=O)=O)cc3)ccc21 as the molecule, how does the IC50 (MDA-MB-231) read?
A: 5.56 µM

Q: And the IC50 (PC-3)?
A: 4.74 µM

Q: Which IC50 (MDA-MB-231) does the source give for CCCCCCCCn1cc(CN(CC)CC)c2cc(-c3ccc(S(=O)(=O)NC)cc3)ccc21 here?
A: 10.2 µM

Q: For CCCCCCCCn1cc(CN(CC)CC)c2cc(-c3cccnc3)ccc21, which IC50 (MDA-MB-231) is on record?
A: 5.5 µM

Q: And the IC50 (IMR-90)?
A: 5.52 µM

Q: And the IC50 (PC-3)?
A: 5.84 µM

Q: Which results are given for CCCCCCCCn1cc(CN(CC)CC)c2cc(-c3ccc(N(C)C)nc3)ccc21?
A: IC50 [1]: 1.63 µM; IC50 (MDA-MB-231): 2.52 µM; IC50 (PC-3): 1.92 µM

Q: With CCCCCCCCn1cc(CN(CC)CC)c2cc(-c3ccncc3F)ccc21 as the molecule, how does the IC50 [1] read?
A: 0.96 µM

Q: And the IC50 (MDA-MB-231)?
A: 5.14 µM

Q: What about the IC50 (PC-3) of the same molecule?
A: 5.88 µM

Q: With CCCCCCCCn1cc(CN(CC)CC)c2cc(-c3cncnc3)ccc21 as the molecule, how does the IC50 (MDA-MB-231) read?
A: 11.1 µM

Q: And the IC50 (IMR-90)?
A: 9.84 µM

Q: What about the IC50 (PC-3) of the same molecule?
A: 8.47 µM

Q: What does the source list for CCCCCCCCn1cc(CN(CC)CC)c2cc(-c3cnc(C#N)nc3)ccc21?
A: IC50 (MDA-MB-231): 3.85 µM; IC50 (PC-3): 5.74 µM

Q: For CCCCCCCCn1cc(CN(CC)CC)c2cc(-c3cnc(N)nc3)ccc21, which IC50 (HepG2) is on record?
A: 1.65 µM

Q: And the IC50 (MIA PaCa-2)?
A: 1.6 µM

Q: What about the microsomal CLint at 3 µM [3] of the same molecule?
A: 204 µL/min/mg

Q: And the IC50 (MDA-MB-231)?
A: 2.48 µM

Q: And the IC50 (IMR-90)?
A: 2.65 µM

Q: What about the IC50 (PC-3) of the same molecule?
A: 2.55 µM

Q: And the half-life at 3 µM [4]?
A: 11.3 min

Q: For CCCCCCCCn1cc(CN(CC)CC)c2c(F)cccc21, which IC50 (MDA-MB-231) is on record?
A: 7.5 µM

Q: For CCCCCCCCn1cc(CN(CC)CC)c2ccc(F)cc21, which IC50 [1] is on record?
A: 2.22 µM

Q: And the IC50 (MDA-MB-231)?
A: 9.14 µM

Q: With CCCCCCCCn1cc(CN(CC)CC)c2cccc(F)c21 as the molecule, how does the IC50 (MDA-MB-231) read?
A: 8.87 µM

Q: Which results are given for CCCCCCCCn1cc(CC(N)=O)c2cc(-c3cccc(C)c3)ccc21?
A: IC50 (HepG2): 19.3 µM; microsomal CLint at 3 µM [3]: 53.6 µL/min/mg; IC50 (MDA-MB-231): 22.1 µM; IC50 (PC-3): 21.3 µM; half-life at 3 µM [4]: 44.8 min
